PMC8790739 (JACS Au, 2022)

Key:
tobacco BY-2 cells = test: Peptide-mediated Citrine transduction; type: cell-based, Nicotiana tabacum; conditions: for Citrine internalization into BY-2 cells at lower peptide concentrations: 9 nM–9 μM peptide (low concentrations), Figure S2; for Citrine fluorescence in the nuclei of BY-2 cells: 1 h incubation
Summary of the method: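 Exponentially growing BY-2 cells (OD600 0.5) mixed in a glass-bottom dish with Citrine plus peptide, or with individual peptide domains as controls, for 1 h at 26 °C. Citrine-only cells served as control. Uptake was imaged directly by confocal microscopy at Ex/Em 488/515–580 nm.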

A. thaliana cotyledons [1] = test: Evans blue viability assay, A. thaliana cotyledons; type: cell-based, Arabidopsis thaliana; conditions: 1 h, vacuum/compression infiltration, n = 4, Figure 2A, particularly dTat-Sar-EED5
O. sativa calli [2] = test: Evans blue viability assay, O. sativa calli; type: cell-based, Oryza sativa; conditions: 1 h, vacuum/compression infiltration, n = 4, Figure 2A, particularly dTat-Sar-EED5
M. polymorpha sporelings [3] = test: Evans blue viability assay, M. polymorpha sporelings; type: cell-based, Marchantia polymorpha; conditions: 1 h at 22 °C, n = 4, Figure 2A
Summary of the method: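 Marchantia polymorpha sporelings (Tak-1 × Tak-2 cross, held 4 days in water) incubated with peptide for 1 h at 22 °C, then stained with Evans blue 150 μg/mL. Stained (dead) and unstained (live) cells counted; viability taken from live/dead ratio. Boiled sporelings (95 °C, 10 min) served as 100% dead. Four biological replicates, mean ± SE, Dunnett's T3 versus 0 μM.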

C. reinhardtii cells [4] = test: Colony formation viability assay, C. reinhardtii; type: cell-based, Chlamydomonas reinhardtii; conditions: for Cell death in C. reinhardtii (colony formation assay): 2.5 μM peptide, 20 min in TAP medium with 40 mM sucrose, n = 3, Figure 2C
Summary of the method: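 Log-phase Chlamydomonas reinhardtii wild-type cc125+ (2 days after subculture, grown in TAP at 23 °C under constant light) exposed to peptide (39 nM–2.5 μM) for 20 min in TAP with 40 mM sucrose. Cells washed, plated on TAP agar, colonies counted. Viability = colonies with peptide ÷ colonies without. Three biological replicates, mean ± SD.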

E. gracilis cells [5] = test: Evans blue viability assay, E. gracilis; type: cell-based, Euglena gracilis; conditions: 9 nM–90 μM peptide, 3 h at 26 °C, n = 3, Figure 2C
Summary of the method: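 Euglena gracilis was grown in CM medium pH 3.5 (26 °C, 100 rpm) to OD730 0.23, then incubated with peptide (9 nM–90 μM) for 3 h at 26 °C. Cells pelleted and stained with Evans blue 150 μg/mL for 20 min, washed three times, then live and dead cells counted microscopically. Viability = live/dead ratio relative to untreated cells. Three biological replicates, mean ± SD.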

C. reinhardtii cells [6] = test: Peptide-mediated Citrine transduction; type: cell-based, Chlamydomonas reinhardtii; conditions: 156 nM peptide, Citrine 100 μg/mL, 20 min (b14 says 3 h), CLSM, Figure 2D
Summary of the method: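 Log-phase Chlamydomonas cells suspended in TAP containing 156 nM peptide, 100 μg/mL Citrine and 40 mM sucrose, for 20 min. Cells washed and mounted on slides; Citrine-only cells served as control. Confocal imaging: Citrine at Ex/Em 488/520–550 nm, chlorophyll at 488/660–720 nm.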

E. gracilis cells [7] = test: Peptide-mediated Citrine transduction; type: cell-based, Euglena gracilis; conditions: 9 μM peptide, Citrine 100 μg/mL, 3 h at 26 °C, CLSM, Figure 2D
Summary of the method: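 Euglena suspension (OD730 0.23) exposed to Citrine with or without peptide in culture medium in a 96-well plate, 3 h at 26 °C, shaking at 100 rpm. Confocal imaging: Citrine at Ex/Em 488/520–550 nm, chlorophyll at 488/660–720 nm.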

[8] = test system: tobacco (Nicotiana tabacum) Bright Yellow-2 (BY-2) cells; test: Evans blue cell viability assay, BY-2 cells; type: cell-based
A. thaliana cotyledons [9] = test: Peptide-mediated Citrine transduction; type: cell-based, Arabidopsis thaliana; conditions: 90 μM peptide, Citrine 200 μg/mL, CLSM, Figure 2B
Summary of the method: (§1)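 Col-0 cotyledons (seedlings 7–9 days) or Nipponbare calli (1 week on N6D, 30 °C, constant light) vacuum/compression-infiltrated with 200 μg/mL Citrine, with 90 μM peptide or alone as control. Incubation 1 h: cotyledons at 22 °C, calli at 30 °C. Washed twice with 1/2 MS plus 1% sucrose; confocal imaging at Ex/Em 488/515–560 nm.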

O. sativa calli [10] = test: Peptide-mediated Citrine transduction; type: cell-based, Oryza sativa; conditions: 90 μM peptide, Citrine 200 μg/mL, CLSM, Figure 2B
Summary of the method: as §1

M. polymorpha sporelings [11] = test: Peptide-mediated Citrine transduction; type: cell-based, Marchantia polymorpha; conditions: 90 μM peptide, Citrine 200 μg/mL, 1 h at 22 °C, CLSM, Figure 2B
Summary of the method: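 Sporelings incubated 1 h at 22 °C in solution with 90 μM peptide and 200 μg/mL Citrine; Citrine alone served as control. Time-gated confocal detection (0.5–12.0 ns) at Ex/Em 510/546–566 nm.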

[12] = test system: A. thaliana root epidermal cells; test: FM4-64 uptake into A. thaliana roots; type: cell-based, Arabidopsis thaliana; conditions: dTat-Sar-EED4 30 μM, FM4-64 10 μM, Figure 4B
Summary of the method: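 Roots of Col-0 seedlings (7–9 days) pretreated 30 min at 25 °C in 1/2 MS with 0.6% v/v DMSO or 30 μM ES9-17. FM4-64 (10 μM) then added, ± peptide, for 30 min at 25 °C in the dark. Confocal imaging at Ex/Em 488/620–680 nm. Mean intensity of manually segmented whole cytoplasm was divided by that of the apical plasma membrane, for more than 100 cells from 8 roots.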

[13] = 90 μM peptide, Citrine 100 μg/mL, CLSM, Figure 1D

Row | Substance | Concentrations at which toxic to A. thaliana cotyledons (A. thaliana cotyledons [1]) [µM] | Concentrations at which toxic to O. sativa calli (O. sativa calli [2]) [µM] | Cell death in M. polymorpha sporelings (M. polymorpha sporelings [3]) | Cell death in C. reinhardtii (colony formation assay) (C. reinhardtii cells [4]) | Cytotoxicity toward E. gracilis (E. gracilis cells [5]) | Citrine internalization into BY-2 cells at lower peptide concentrations (tobacco BY-2 cells; CLSM) | Citrine fluorescence in the nuclei of BY-2 cells (tobacco BY-2 cells; [13]) | other results
1 | (Sar)6-GFWFG [Sar-EED5] |  |  |  |  |  |  |  | Citrine uptake by BY-2 cells with individual peptide domains (tobacco BY-2 cells; 90 μM of each peptide domain, 1 h, Citrine 100 μg/mL, CLSM, Figure 1D): did not show Citrine uptake
2 | rrrqrrkkr-(Sar)6-GFWFG [dTat-Sar-EED5] | ≥ 90 | ≥ 90 | did not cause severe cell death | induced severe cell death | Neither peptide exhibited cytotoxicity | negligible Citrine uptake | detected Citrine fluorescence in the nuclei of some cells | Citrine internalization into C. reinhardtii (C. reinhardtii cells [6]): Citrine was internalized; Citrine internalization into E. gracilis (E. gracilis cells [7]): Citrine was internalized
3 | rrrqrrkkr-(Sar)6-GWWG [dTat-Sar-EED4] | ≥ 90 | ≥ 90 | did not cause severe cell death | induced severe cell death | Neither peptide exhibited cytotoxicity | no Citrine internalization was observed | detected Citrine fluorescence in the nuclei of some cells | Cytotoxicity to BY-2 cells after prolonged treatment ([8]; 90 μM for up to 48 h, n = 3, Figure S1): did not result in significant cytotoxicity; Toxicity to BY-2 cells compared between the two peptides ([8]; 1 h treatment, 9 μM to 9 mM, Figure 1B): less toxic than dTat-Sar-EED5; Toxicity to C. reinhardtii cells compared between the two peptides (C. reinhardtii cells [4]; concentrations of 156 nM or more, 20 min, colony formation assay, Figure 2C): slightly more toxic; Citrine internalization into BY-2 cells, time-lapse CLSM (tobacco BY-2 cells; 90 μM peptide, Citrine 100 μg/mL, Figure 1C, Movies S1, S2): rapid internalization of Citrine into BY-2 cells within a few minutes; Transfer of Citrine to the nucleus in A. thaliana cotyledon cells (A. thaliana cotyledons [9]; 1 h): appeared to be transferred to the nucleus; Citrine internalization into A. thaliana cotyledons (A. thaliana cotyledons [9]; 1 h at 22 °C): Citrine internalization was observed; Transfer of Citrine to the nucleus in O. sativa calli (O. sativa calli [10]; 1 h): such behavior was not detected; Citrine internalization into O. sativa calli (O. sativa calli [10]; 1 h at 30 °C): Citrine internalization was observed; Citrine internalization into M. polymorpha sporelings (M. polymorpha sporelings [11]): Citrine internalization was observed; Enhancement of FM4-64 uptake, DMSO-treated samples ([12]; DMSO 0.6% v/v): slight; Enhancement of FM4-64 uptake, ES9-17-treated samples ([12]; ES9-17 30 μM): more pronounced
